From ChEMBL document CHEMBL3124901, “Inhibitory effect of a callophycin A derivative on iNOS expression via inhibition of Akt in lipopolysaccharide-stimulated RAW 264.7 cells” (2014) come the findings set out here.

Molecules are shown by their SMILES. The source made the active and inactive calls. The calls are words filed in the database; no cut-off is given here.

In assay [1] the test system is RAW264.7. In words: Antiinflammatory activity in LPS-stimulated mouse RAW264.7 cells assessed as inhibition of iNOS protein expression at 50 uM preincubated for 15 mins followed by LPS challenge measured after 20 hrs by Western blot analysis. The assay is classed as functional, cell-based.
The subject of assay [2] is RAW264.7. In words: Inhibition of PI3K/AKT in mouse RAW264.7 cells assessed as inhibition of LPS-induced iNOS protein expression at 25 uM after 20 hrs by Western blot analysis. The assay is classed as cell-based. In short, it runs like this:
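Pretreatment with 25 μM or LY294002 (25 μM), then LPS for 20 h; iNOS protein by Western blot.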
On the technique in general: A western blot detects proteins with antibodies after separation by electrophoresis.

On to `O=C(O)[C@H]1Cc2c([nH]c3ccccc23)CN1Cc1ccc(O)cc1`, for which the inhibition result with RAW264.7 [1] is “inactive”.

For the compound `O=c1cc(N2CCOCC2)oc2c(-c3ccccc3)cccc12`, in the assay on RAW264.7 [2], the inhibition result was “Active”.

Consider `O=C(O)[C@@H]1Cc2c([nH]c3ccccc23)CN1Cc1ccc(O)cc1`, for which, in the assay with RAW264.7 [1], the inhibition entry was “inactive”.
